Measurements: ChEMBL document CHEMBL1221219, “Selective blockade of 2-arachidonoylglycerol hydrolysis produces cannabinoid behavioral effects” (Nat Chem Biol, 2009)
Activity calls are given as the source filed them. The rule behind the calls is not given here.

Tests used:
[1] = test system: Mus musculus; experiment: Inhibition of ACOT2 in C57B1/6J mouse brain membrane at 16 mg/kg, ip after 4 hrs by competitive activity-based protein profiling-MudPIT method; assay type: functional, organism-based; design: dose 16 mg/kg
Summary of the method: (§1)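 Mice were dosed 16 mg kg^-1 i.p. or vehicle and killed at 4 h. Brain membrane proteomes were labelled with FP-biotin, avidin-enriched, trypsin-digested on bead, analysed by multidimensional LC-MS and identified by SEQUEST.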

[2] = biological target: T1, Diacylglycerol lipase-alpha (Homo sapiens) (UniProt Q9Y4D2); experiment: Inhibition of recombinant DAGLalpha expressed in HEK293 cells assessed as hydrolysis of 1-stearoyl-2-arachidonoyl-glycerol to 2-AG at 25 uM after 30 mins by LC-MS method; assay type: cell-based
T1 sequence (whole entry): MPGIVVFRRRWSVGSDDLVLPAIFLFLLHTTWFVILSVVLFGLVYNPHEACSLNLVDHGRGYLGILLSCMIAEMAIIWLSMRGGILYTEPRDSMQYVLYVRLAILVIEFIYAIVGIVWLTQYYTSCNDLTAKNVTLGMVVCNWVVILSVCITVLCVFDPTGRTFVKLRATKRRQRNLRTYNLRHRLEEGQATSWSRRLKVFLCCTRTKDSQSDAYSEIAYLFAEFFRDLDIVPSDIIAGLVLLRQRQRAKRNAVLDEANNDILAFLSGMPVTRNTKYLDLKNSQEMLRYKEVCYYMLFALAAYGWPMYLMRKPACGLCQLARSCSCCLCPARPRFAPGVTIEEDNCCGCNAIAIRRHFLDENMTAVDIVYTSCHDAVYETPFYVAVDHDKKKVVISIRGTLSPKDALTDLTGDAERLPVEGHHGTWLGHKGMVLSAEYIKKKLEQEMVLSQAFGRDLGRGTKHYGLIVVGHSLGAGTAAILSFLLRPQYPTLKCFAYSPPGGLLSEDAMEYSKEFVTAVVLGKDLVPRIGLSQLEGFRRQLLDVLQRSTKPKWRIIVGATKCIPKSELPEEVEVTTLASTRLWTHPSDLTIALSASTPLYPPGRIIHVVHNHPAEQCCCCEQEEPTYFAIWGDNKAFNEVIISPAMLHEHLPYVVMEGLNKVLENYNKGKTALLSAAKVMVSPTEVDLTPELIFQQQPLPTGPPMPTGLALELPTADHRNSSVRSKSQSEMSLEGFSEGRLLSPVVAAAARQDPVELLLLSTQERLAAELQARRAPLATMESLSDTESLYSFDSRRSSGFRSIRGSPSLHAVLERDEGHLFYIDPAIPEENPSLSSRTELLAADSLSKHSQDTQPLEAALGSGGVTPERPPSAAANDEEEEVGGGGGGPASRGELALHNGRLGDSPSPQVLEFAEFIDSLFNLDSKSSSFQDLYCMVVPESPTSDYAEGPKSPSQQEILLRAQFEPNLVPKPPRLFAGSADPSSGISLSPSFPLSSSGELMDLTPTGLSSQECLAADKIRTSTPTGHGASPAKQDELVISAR

[3] = test system: Mus musculus; experiment: Inhibition of FAAH in orally dosed C57B1/6J mouse brain membrane after 4 hrs; assay type: functional, organism-based
Summary of the method: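 Oral dosing used male C57Bl/6J mice (6-8 weeks) given inhibitor in PEG300 vehicle at 4 ul g^-1, handled as for i.p. dosing. Brains were taken 4 h later for analysis of brain membrane hydrolase activity.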

[4] = test system: Mus musculus; experiment: Inhibition of MAGL in C57B1/6J mouse brain membrane at 4 mg/kg, ip after 4 hrs by competitive activity-based protein profiling method relative to control; assay type: functional; settings: route intraperitoneal
Summary of the method: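 Male C57Bl/6J mice (6-8 weeks, 20-26 g) dosed i.p. in 4:1 v/v PEG300:Tween80 vehicle at 4 ul g^-1; killed 4 h post-dose. Brain membrane proteomes were then labelled with FP-rhodamine (2 μM, 30 min, room temperature), resolved by SDS-PAGE and scanned in-gel for fluorescence. MAGL signal was compared with vehicle-treated controls.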

[5] = test system: Mus musculus; experiment: Inhibition of FAM108A1 in C57B1/6J mouse brain membrane at 16 mg/kg, ip after 4 hrs by competitive activity-based protein profiling-MudPIT method; assay type: functional, organism-based; design: dose 16 mg/kg
Summary of the method: (§2)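 After i.p. dosing in 4:1 PEG300:Tween80, male C57Bl/6J mice were killed at 4 h. Brain membrane proteomes from treated and vehicle mice were labelled with FP-biotin. Labelled proteins were enriched on avidin, digested on-bead with trypsin and analysed by multidimensional LC-MS. Proteins were identified by SEQUEST, and dosed samples were compared with vehicle.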

[6] = test system: Mus musculus; experiment: Change in anandamide level in C57B1/6J mouse brain at 16 mg/kg, ip by LC-MS; assay type: functional, organism-based; design: dose 16 mg/kg
Summary of the method: (§3)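 Mice received 16 mg kg^-1 i.p. in 4:1 PEG300:Tween80 and were killed at 0.5, 1, 2, 4, 8 and 24 h. Brain lipids, including N-acylethanolamines, MAGs, free fatty acids and arachidonic acid, were measured by LC-MS.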

[7] = test system: Mus musculus; experiment: Change in N-acylethanolamine level in C57B1/6J mouse brain at 16 mg/kg, ip by LC-MS; assay type: functional, organism-based; design: dose 16 mg/kg; summary of the method: as §3
[8] = test system: Mus musculus; experiment: Antinociceptive activity against formalin-induced pain in C57B1/6J mouse assessed as paw lifting or licking during late phase (20-40 mins) at 40 m/kg, po administered 2 hrs before formalin challenge; assay type: functional, organism-based
[9] = test system: Mus musculus; experiment: Inhibition of MAGL in C57B1/6J mouse brain membrane at 16 mg/kg, ip after 4 hrs by competitive activity-based protein profiling-MudPIT method; assay type: functional, organism-based; design: dose 16 mg/kg; summary of the method: as §2
[10] = biological target: T2, Monoglyceride lipase (Mus musculus) (UniProt O35678); settings: C57B1/6J, Brain, Membrane, 50 nM
T2 sequence (whole entry): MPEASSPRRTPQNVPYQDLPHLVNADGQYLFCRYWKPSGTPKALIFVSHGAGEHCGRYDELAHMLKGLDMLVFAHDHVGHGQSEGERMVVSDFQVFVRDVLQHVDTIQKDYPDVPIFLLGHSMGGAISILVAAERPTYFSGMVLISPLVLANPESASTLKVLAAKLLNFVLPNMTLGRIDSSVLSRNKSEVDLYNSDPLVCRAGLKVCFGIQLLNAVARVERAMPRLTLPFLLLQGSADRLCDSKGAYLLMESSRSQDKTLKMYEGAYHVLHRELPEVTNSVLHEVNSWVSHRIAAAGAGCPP

[11] = test system: Mus musculus; experiment: Inhibition of FAAH in C57B1/6J mouse brain membrane at 10 mg/kg, ip by competitive activity-based protein profiling method; assay type: functional, organism-based; design: dose 10 mg/kg
[12] = test system: Mus musculus; experiment: Inhibition of ABHD3 in C57B1/6J mouse brain membrane at 16 mg/kg, ip after 4 hrs by competitive activity-based protein profiling-MudPIT method; assay type: functional, organism-based; design: dose 16 mg/kg; summary of the method: as §1
[13] = test system: Mus musculus; experiment: Inhibition of […] in C57B1/6J mouse brain membrane assessed as residual 2-AG hydrolysis activity at 16 mg/kg, ip after 4 hrs relative to control; assay type: functional; settings: route intraperitoneal
Summary of the method: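 Brain membranes from mice given 4-40 mg kg^-1 i.p. for 4 h were assayed for 2-AG hydrolysis by LC-MS substrate assay. Activity is expressed relative to vehicle control.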

[14] = test system: Mus musculus; experiment: Inhibition of JZL184 induced immobility in C57B1/6J mouse at 16 mg/kg, ip; assay type: functional, organism-based; design: dose 16 mg/kg

## O=C(Oc1ccc([N+](=O)[O-])cc1)N1CCC(C(O)(c2ccc3c(c2)OCO3)c2ccc3c(c2)OCO3)CC1
[1]
  inhibition: inactive
[2]
  inhibition: inactive
[3]
  inhibition: Active
[4]
  fold change (FC): 5
[5]
  inhibition: inactive
[6]
  Activity: inactive
[7]
  Activity: inactive
[8]
  Activity: Active
[9]
  inhibition: Active
[10]
  inhibition: Active
[11]
  inhibition: Active
[12]
  inhibition: inactive
[13]
  Activity: 35%
[14]
  inhibition: Active
